# Bioassay records deposited in PubChem by several laboratories.
# Sampled rows, rich in hits. Any-hit rate of the full collection: about 2.1%.
# H9c2 protect – protects H9c2 cardiomyocytes from peroxide injury | 0.63% of 360,000 active | protection from H2O2 cell death, % at 20 µM | H2O2 injury protection, ATPLite, 2 h;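 active means compounds giving at least 50% protection of heart cells from peroxide-induced death in the single-dose screen, raw or plate-pattern-corrected value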;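 further: 0% = DMSO wells with peroxide and 100% = DMSO wells without peroxide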
# UCH37 inh – inhibitors of human deubiquitinating enzyme UCH37 | inhibition, % (no concentration beside the values) | purified proteasome/UCH37, Ub-AMC cleavage fluorescence | 0.33% of 330,000 active | Q9Y5K5;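 active means mean inhibition over replicate wells above about 20%, limit read from the data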;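 further: 0% = compound-free wells with enzyme and 100% = wells lacking proteasome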
# Target sequence (Q9Y5K5 whole entry, looked up): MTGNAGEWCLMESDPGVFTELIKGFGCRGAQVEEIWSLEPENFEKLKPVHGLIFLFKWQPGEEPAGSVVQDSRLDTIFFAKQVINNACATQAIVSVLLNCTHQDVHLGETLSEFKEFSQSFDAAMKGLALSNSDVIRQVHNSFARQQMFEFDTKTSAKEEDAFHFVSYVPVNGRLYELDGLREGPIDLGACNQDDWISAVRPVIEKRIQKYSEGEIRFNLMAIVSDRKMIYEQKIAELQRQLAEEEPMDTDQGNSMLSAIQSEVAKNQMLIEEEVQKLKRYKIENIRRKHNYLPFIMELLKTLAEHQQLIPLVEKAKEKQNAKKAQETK
#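 Assay system: Proteasome-bound UCH37. Buffer or medium: pH 7.4 Tris-HCl (50 mM) with ovalbumin, ATP-MgCl2, DTT. Incubation: 30 min preincubation with enzyme, 25 min cleavage at room temperature. Measured by: fluorescence, ex 355 nm, em 460 nm. Read-out basis: percent inhibition. Control set: wells without proteasome as full block, compound-free enzyme plus substrate as uninhibited.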
# CRFBP-R2 agonist – agonists of human CRF-binding protein/CRF-R2 receptor complex | HEK293 CRF-R2/CRF-BP, calcium dye fluorescence (FLIPR); percent of saturating CRF peptide response | activation, % at 13.2 µM | 0.46% of 350,000 active;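 active means activation of at least 50%, plus an integration ratio under a set limit after plate pattern correction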;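 further: plate controls were neutral control wells without compound for no effect and CRF at EC100 for full effect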
# iPSC survival up – increases survival of single human iPS cells; AID 602274; 0.044% of 360,000 active; survival enhancement, % at 20 µM; hiPSC single-cell survival, ATPlite luminescence; 100% = ROCK inhibitor wells, 0% = DMSO; in the data active means survival enhancement above about 18%;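 further: cells exposed to compounds for 16 hours before the ATP read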
# CRFBP-R2 block – CRF-BP/CRF-R2 complex antagonism. HEK293 CRF-R2/CRF-BP, CRF-induced calcium fluorescence. inhibition, % at 11.8 µM. 0.59% of 350,000 active. AID 588475;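 active means inhibition of the ligand-induced calcium signal above about 50% at the single tested concentration, limit read from the data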
# MIN6 prolif-1 – inducers of beta-cell replication in MIN6 cells; MIN6 cells proliferation, ATPlite luminescence, 48 h; cells starved in 0.2% serum; 100% = growth in 10% serum; proliferation, % at 10 µM; 0.29% of 330,000 active; AID 2380;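 active means compounds whose signal lies at least 3.5 SD above the mean of all wells on their plate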;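 further: 0% = DMSO-treated cells in low-serum medium and 100% = 10% serum control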
# MIN6 prolif-2 – confirmation of inducers of beta-cell replication in MIN6 cells; shares compounds with MIN6 prolif-1; MIN6 beta-cell proliferation, ATPlite luminescence, 48 h; cells kept in 0.2% serum; scaled between 0.2% and 10% serum; proliferation increase, % at 50 µM; 920 tested, under 10 active; AID 463095;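 active means proliferation increase above 40% at any of the four tested concentrations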
# * hit, by the source's call; i = inactive; / = no result shown; ! = not confirmed by another sample.
SMILES,H9c2 protect,UCH37 inh,CRFBP-R2 agonist,iPSC survival up,CRFBP-R2 block,MIN6 prolif-1,MIN6 prolif-2
O=C(NCc1cccnc1)c1cccn1-c1ncc(C(F)(F)F)cc1Cl,3,-2,0,2,-12,8.8*,-1
COC(=O)Cc1c(O)ccn(CCc2ccc(OC)c(OC)c2)c1=O,-1,/,-1,0,-1,7.2*,1
COc1ccc(OC)c(C=NNC(=O)CSc2cc(C)nc3c(OC)cccc23)c1,/,-297,/,/,/,/,/
CC(=O)c1sc(N/N=C\c2ccc(N(C)C)cc2)nc1C,-3,/,7,0,6,6.6*,2
COc1cccc(CNC(=O)CN(c2cc(C)cc(C)c2)S(=O)(=O)c2c(C)noc2C)c1,5,4,0,-1,-13,-2,/
CCN(CC)c1ccc(C=c2sc3nnc(-c4ccccc4C)n3c2=O)cc1,/,11,/,/,/,/,/
CC(C)=CCC/C(C)=C/C=NNC(=O)c1cccc([N+](=O)[O-])c1,/,3,/,/,/,/,/
COc1cc(C2CC(=O)C3=C(C2)Nc2ncnn2C3c2cccs2)cc(OC)c1OC (stereo not drawn),4,-19,-3,0,-2,-4,/
CCCC(=NNC(=O)C1CC1)c1ccc(Br)cc1,/,-2,/,/,/,/,/
COc1ccc(C=NNC(=O)c2ccc(Cl)c(S(N)(=O)=O)c2)cc1OCC(N)=O,/,-6,/,/,/,/,/
COCCCNC(=O)CN(c1ccc(F)cc1)S(=O)(=O)c1ccc2c(c1)OCCO2,-3,3,1,1,-5,6.0*,-1
O=C1C2C3C=CC(CC3)C2C(=O)N1N=Cc1c[nH]c2ccccc12 (stereo not drawn),/,3,/,/,/,/,/
O=C(CCc1ccc(S(=O)(=O)N2CCOCC2)cc1)NN=Cc1cccc(O)c1,/,2,/,/,/,/,/
COc1cccc(C=Nn2c(-c3ccco3)nc3ccccc3c2=O)c1,/,7,/,/,/,/,/
CCOC(=O)c1cc2c(=O)n3ccccc3nc2n(Cc2ccco2)c1=NC(=O)c1cccnc1,85*,-57,9,2,18,9.5*,-5
COc1ccc(SC[C@H](Cc2ccccc2)N2CC[C@@H](NC(=O)OCc3ccccc3)CCC2=O)cc1,-4,-1,2,-1,8,-6,/
CCOC(=O)Cn1c(=O)n(Cc2ccco2)c(=O)c2ccc(C(=O)NC3CCCC3)cc21,6,0,-3,0,-17,12*,-1
COc1ccccc1NS(=O)(=O)c1ccc(NN=Cc2ccccc2OCC(=O)O)c([N+](=O)[O-])c1,/,14,/,/,/,/,/
CCN(CC)CCN(C(=O)CN1C(=O)c2ccccc2C1=O)c1nc2cc3c(cc2s1)OCO3,-3,3,1,0,76*,10*,-2
O=C(N/N=C/c1ccncc1)c1nc(-c2ccccc2)n2c1CCCCC2,1,/,-1,4,6,8.3*,2
O/N=C/c1cn(-c2ccccc2)nn1,-4,/,6,2,9,7.6*,2
CC(CC(=O)Nc1ccc2c(c1)OCCO2)=NNC(=O)COc1ccc(C)cc1Br,/,3,/,/,/,/,/
CCc1noc(C)c1C(=O)N1CCN(S(=O)(=O)c2c(C)c(C)cc(C)c2C)CC1,-6,/,-1,0,6,14*,-2
Cc1ccc(OCC(=O)N2CC3(C)CC2CC(C)(C)C3)cc1 (stereo not drawn),0,5,-1,3,-13,6.8*,-6
COc1ccc(-c2n[nH]c(=S)n2C2CCCCC2)cc1,-3,3,1,0,-42,7.6*,-4
SMILES,H9c2 protect,UCH37 inh,CRFBP-R2 agonist,iPSC survival up,CRFBP-R2 block,MIN6 prolif-1,MIN6 prolif-2
CC(C)Nc1nc(NC(C)(C)C)nc(Oc2ccc(=O)n(C)n2)n1,-7,4,17,0,-46,7.4*,4
NC(=O)c1[nH]cnc1N,7,1,0,2,11,12*!,-1
CN(C)C=Nc1ncn(-c2ncc(C(F)(F)F)cc2Cl)n1,/,1,/,/,/,/,/
C/C(=N\NC(=O)c1ccc(NS(=O)(=O)c2cccs2)cc1)c1ccncc1,6,/,-2,0,1,-2,/
CCN(C(=O)CN1C(=S)NC(C)(C)CC1C)c1ccc(C)c(C)c1 (stereo not drawn),-3,/,-1,0,-13,9.3*,-2
C=C[C@@]1(C)CC(=O)[C@]2(O)[C@@]3(C)[C@@H](O)CCC(C)(C)[C@@H]3[C@H](O)[C@H](OC(C)=O)[C@@]2(C)O1,71*,2,2,10,28,17*,6
CC(NC(=O)CN1C(=O)NC2(CCCCCCC2)C1=O)c1ccccc1 (stereo not drawn),1,1,-2,-2,-9,9.5*,0
CCOC(=O)C(CC)C(C)=NNC(=O)c1ccccc1O (stereo not drawn),/,-9,/,/,/,/,/
Cn1c(=O)c2ncn(CC(=O)NN=C/C=C/c3ccccc3)c2n(C)c1=O,/,8,/,/,/,/,/
CCOC(=O)C(=O)/C(=C\N(C)C)c1onc(-c2c(F)cccc2Cl)c1C(=O)OC,8,9,1,20*,8,-2,/
COc1ccc(CNc2cc(C)ccc2C)c(OC)c1OC,-11,2,1,1,33,9.2*,-4
C=CCN1c2ccccc2[C@]23C[C@@H](C(=O)OC)N(C(=O)CC(C)C)C2=NC(C(=O)OC)=C(C(=O)OC)[C@H]13,16,3,-1,-2,8,-3,/
CC(=NNC(=O)CN1CCN(S(=O)(=O)c2ccc(C)cc2)CC1)c1ccncc1,/,1,/,/,/,/,/
CC(/C=C/c1cccc([N+](=O)[O-])c1)=NNC(=O)c1ccncc1,/,10,/,/,/,/,/
CC(CC(=O)NC(C)(C)C)=NNC(=O)c1ccccc1N,/,-398,/,/,/,/,/
Cc1nc2c(C)cccc2cc1C(=O)NN=Cc1ccc(N(C)C)cc1,/,5,/,/,/,/,/
CC(=O)NCc1nc2ccccc2n1Cc1ccccc1F,2,3,-2,0,-11,-2,/
O=C(CCNS(=O)(=O)c1ccc(Cl)cc1)N1CCC2(O)CCCCC2C1 (stereo not drawn),8,-1,1,-1,-6,5.6*,-1
COc1cccc(CN(C)C(=O)c2cccc(S(=O)(=O)N3CCN(c4ccc(F)cc4)CC3)c2)c1OC,-13,2,2,0,8,-5,/
O=C(NC1CCN(Cc2ccccc2)CC1)c1ccccc1,13,2,2,2,-18,8.2*,-1
CCOC(=O)c1c2n(c3ccc(O)cc13)CCC2,-8,6,-2,3,-27,9.1*,0
C(=NN1CCN(C2c3ccccc3-c3ccccc32)CC1)c1cccnc1,/,6,/,/,/,/,/
CCOC(=O)NC(=O)C(C#N)=NNc1ccc(Cl)cc1,/,8,/,/,/,/,/
O=C1CSC(c2ccccc2)N1CCc1ccccc1 (stereo not drawn),5,1,1,-1,8,7.5*,0
CCOc1ccc(CC(=O)NN=Cc2cccnc2)cc1,/,5,/,/,/,/,/
COc1ccc(NC(=O)c2c(-c3ccccc3)noc2C)c(OC)c1,-4,1,-1,0,-10,2,/
CC1(C)SC(=S)N(N=Cc2ccccc2O)C1N(O)C(=O)Nc1ccccc1 (stereo not drawn),/,2,/,/,/,/,/
